Bioassay records from PubChem.
Autophagy mod: alters autophagy in cells; calls only at 10 µM (by protocol); MEF GFP-LC3 puncta imaging; test concentration mostly 10 µM; actives 0.98% (n = 190,000);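 active = percentage of spot-positive cells more than 3 SD above its plate mean, without a fluorescence outlier flag or 80% toxicity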
Dynein transport: blocks dynein driven cargo transport along microtubules | 3617.4 mouse cells, GR-EGFP nuclear translocation imaging; test concentration mostly 20 µM; stimulated with dexamethasone, 1 µM; active compounds read low | z-score, hits read low | actives 0.47% (n = 220,000) | AID 1381;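 active = plate z-score of nuclear minus cytoplasmic receptor signal below a set negative limit, without overly bright fluorescence or cell loss, cut at about -3.5 in these data, passing the limit was not always enough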;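 note: z-score of nuclear minus cytoplasmic ring GR-EGFP intensity difference per well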
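Buffer or medium: tetracycline-free induction medium containing charcoal-stripped FBS / Reagent: dexamethasone agonist, 1.0 µM final, for 30 min / Technique: automated 10x imaging of fixed Hoechst-stained cells / Times: induction 48 h, compound 1 h, agonist 30 min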
TNF death inh: blocks TNF-alpha induced death of Jurkat FADD-/- cells; AID 463075; Jurkat FADD-/- TNF necroptosis rescue, ATP luminescence, 24 h; 0 = TNF only, 100 = no-TNF cells; activation (protection from cell death), % at 10 µM; actives 0.068% (n = 220,000);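 active = activation, meaning protection from cell death, of at least 50% relative to plate controls; inactive = activation below 50%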;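 note: necroptosis triggered by 40 ng/mL TNF-alpha added together with compound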
L929 necroptosis: blocks zVAD induced death of L929 cells | viability rescue, % at 10 µM | actives 0.38% (n = 220,000) | AID 1377 | L929 zVAD necroptosis rescue, ATP luminescence, 24 h; with zVAD 60 µM;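 active = activation, scaled between plate controls, above about 75%, limit read from the data; inactive = activation under that limit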
Mdm2 ligase inh: blocks human Mdm2 ubiquitin ligase activity; cell-based MDM2 ubiquitination luciferase reporter, 2 h; 0 = plate control, 100 = twice control, blank-subtracted; signal enhancement, % at 5 µM; actives 0.11% (n = 210,000); AID 1230;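 active = signal enhancement of 30% or more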;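 note: luminescence tracks abundance of the self-degrading MDM2-luciferase fusion protein; higher signal means inhibition of MDM2 E3 ligase activity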
Target sequence (Q00987 whole entry, looked up, the tested form may be a part): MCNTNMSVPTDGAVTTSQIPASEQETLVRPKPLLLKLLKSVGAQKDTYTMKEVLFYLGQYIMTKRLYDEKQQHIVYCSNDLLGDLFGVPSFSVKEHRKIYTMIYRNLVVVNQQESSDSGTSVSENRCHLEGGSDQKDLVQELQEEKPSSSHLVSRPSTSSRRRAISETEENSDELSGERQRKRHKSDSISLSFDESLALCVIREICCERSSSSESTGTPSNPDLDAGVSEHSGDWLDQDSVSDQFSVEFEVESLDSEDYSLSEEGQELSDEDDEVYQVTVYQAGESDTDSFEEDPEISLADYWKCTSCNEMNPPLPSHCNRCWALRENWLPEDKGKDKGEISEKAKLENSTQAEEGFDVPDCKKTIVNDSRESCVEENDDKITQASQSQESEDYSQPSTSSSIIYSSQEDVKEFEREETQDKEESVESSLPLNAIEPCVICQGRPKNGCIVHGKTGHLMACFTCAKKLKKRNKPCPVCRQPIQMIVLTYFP
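Material: Stable MDM2–luciferase fusion reporter cells | Amount: 2000 cells seeded into each well | Dosing: One concentration, 5 µM, with 0.2% DMSO | Incubation: 4 h cell settling then 2 h compound exposure, 37 °C | Measured by: Luciferase luminescence | Read-out basis: % enhancement relative to plate controls after blank subtraction | Benchmarks: Control and blank well means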
Large screens that a line does not name were inactive. Compounds with a hit are over-represented: about 1.8% of the library has one in this group of screens.

COc1ccc2cc(C)c3nnc(SCC(=O)Nc4nc(-c5ccccc5)cs4)n3c2c1	Autophagy mod active
Cn1ccnc1SCC(=O)Nc1cc(S(=O)(=O)N2CCOCC2)ccc1Cl	none
CCOC(=O)CNC(=O)CSc1nc2cccnc2n1C	Autophagy mod active
N#Cc1ccc(C(=O)OCC(=O)Nc2ccc(S(N)(=O)=O)cc2)cc1	none (no result: Autophagy mod, Mdm2 ligase inh)
CN(C)c1ccc(/C=C2\SC(=S)N(Nc3ncc(C(F)(F)F)cc3Cl)C2=O)cc1	Autophagy mod active
CC1=C/C(=N\OS(=O)(=O)c2ccccc2)C(C(C)C)=CC1=O	Dynein transport -4.7
COc1cccc2c3c(c(C)nc12)CCN3c1ccccc1	Autophagy mod active
CCNS(=O)(=O)c1ccc(CCC(=O)NCc2ccc(C)cc2)cc1	Autophagy mod active
N#Cc1c(-c2ccccc2F)cc(C2CC2)nc1SCC(=O)c1cccs1	Autophagy mod active
CCN1C(=O)C(CC(=O)N2CCN(C(c3ccccc3)c3ccccc3)CC2)N(CC)C1=O (stereo unspecified)	Autophagy mod active
CCCCCCCn1c2c(c(=N)c3c1CCC3)CCCC2	Autophagy mod active
C=CCOc1ccc(C2C(C(=O)c3ccco3)=C(O)C(=O)N2c2nnc(C)s2)cc1 (stereo unspecified)	none
COc1ccc(CN=C(C)c2c(C(F)(F)F)[nH]n(-c3nc4ccccc4s3)c2=O)cc1	Autophagy mod active
COc1cc(NC(=O)c2ccccc2F)c(OC)cc1NC(=O)CN1CCOCC1	none
CC1=CC(C)(C)N(S(=O)(=O)c2ccc(C)cc2)c2ccc(C)cc21	Autophagy mod active
COc1ccc(-c2c(C)n([O-])c3c([n+]2=O)CCCC3)cc1OC	Autophagy mod active
Cc1cc(NC(=O)c2ccc3c(c2)C(=O)N(C2CCCCC2)C3=O)no1	Autophagy mod active
O=C(NC1CCNCC1)C1CC1	none
Brc1ccc(-c2ccc(/C=N/Nc3nc(N4CCOCC4)nc(N4CCOCC4)n3)o2)cc1	Autophagy mod active
CN(C)/N=C/C=C1\CCC/C(=C\c2ccc(F)c(F)c2)C1=O	Autophagy mod active
Cc1ccc(-c2nnc(Cc3ccc(Cl)cc3)o2)cc1	none
COCCn1c(SCC(=O)c2ccc(F)cc2)nnc1C(C)C	Autophagy mod active
COc1ccc(-c2cc(-c3ccc(OC)cc3)nc(-c3ccc4c(c3)NC(=O)CO4)c2)cc1	Autophagy mod active
CC(Nc1ccccc1)c1ccncc1 (stereo unspecified)	none
O=C(CSCc1ccco1)Nc1cc(C(F)(F)F)ccc1N1CCOCC1	Autophagy mod active
CCOC(=O)c1c(C)[nH]c(C(=O)OCC(=O)Nc2cc(C)c(Cl)cc2OC)c1C	Autophagy mod active
O=[N+]([O-])c1ccc(Nc2ccc3ccccc3c2)nc1	none
CCOC(=O)c1c(C)[nH]c(C(=O)N/N=C\c2ccccc2Cl)c1C	Autophagy mod active
Cn1c(Cn2nnc3ccccc32)nnc1SCC(=O)Nc1nccs1	Autophagy mod active
Cc1ccc(NC(=O)C23CCC(C)(C(=O)[C@H]2Br)C3(C)C)cc1 (stereo partly specified)	none (no result: Autophagy mod)
FC(F)(F)c1cccc(Cc2noc(CN3CCCC(OCc4ccccn4)C3)n2)c1 (stereo unspecified)	none
Fc1cnc(N/N=C/c2ccc(-c3ccc(Br)cc3)o2)nc1N1CCOCC1	none (no result: Autophagy mod)
CC(=O)c1nc(N2C(=O)CC(Cc3cccc(C)c3)C2=O)sc1C (stereo unspecified)	none
Cc1cc(C)n(-c2ncccc2[N+](=O)[O-])n1	none (no result: Autophagy mod)
CSc1ncccc1C(=O)Nc1ccc(F)c(F)c1F	none
Clc1nssc1=Nc1ccc(Br)cc1	none
O=C(Nc1cccc(F)c1)NC1CC2CCCC(C1)N2C1CC1 (stereo unspecified)	none
O=C(CCN1C(=O)c2ccc([N+](=O)[O-])cc2C1=O)Nc1nccs1	Autophagy mod active
Cc1[nH]c2ccccc2c1/C=N/NC(N)=S	none (no result: Autophagy mod)
CC(Nc1nc(-c2ccc3c(c2)NC(=O)CO3)cs1)c1ccccc1 (stereo unspecified)	TNF death inh 83
COc1cc2c(cc1NC(=O)COC(=O)C(CCSC)NC(=O)c1ccccc1Cl)oc1ccccc12 (stereo unspecified)	none
COc1ccc(OC)c(S(=O)(=O)Nc2ccc(Oc3ccccc3)cc2)c1	none
Cc1cc(C)c(C)c(S(=O)(=O)N2CCNCC2)c1C	Autophagy mod active
Cc1cccc2cc(C(c3nnnn3CC3CCCO3)N3CCCC4(CCCCC4)C3)c(=O)[nH]c12 (stereo unspecified)	Autophagy mod active
N#C/C(=C\C=C\c1ccccc1[N+](=O)[O-])c1nc(-c2ccc3c(c2)OCO3)cs1	Autophagy mod active
CCCCCCN(C(=O)CCCCCN1C(=O)NC(c2ccc(-c3ccccc3)cc2)C(C(=O)OCc2ccccc2)=C1C)C(C)C(=O)NCCCC (stereo unspecified)	Autophagy mod active (no result: Mdm2 ligase inh)
CC(/C=N/NC(=O)c1n[nH]c2c1CCC2)=C\c1ccccc1	Autophagy mod active (no result: Mdm2 ligase inh)
O=C(O)c1c(-c2ccc(Cl)cc2)cn2ccccc12	none
Cc1ccc(/C=N/OC(=O)c2nn(C)cc2Cl)cc1	none
CCOC(=O)C1C(=O)NC(SCC(=O)OC)=C(C#N)C1c1ccccc1OCC (stereo unspecified)	none
COc1cc(-c2ccc(NC(=O)CN3CCC(C)CC3)c(OC)c2)ccc1NC(=O)CN1CCC(C)CC1	Autophagy mod active
O=C(CN1C(=O)c2ccc([N+](=O)[O-])cc2C1=O)Nc1nccs1	none
CCOc1ccc(NC(=O)c2nsc(Cl)c2Cl)cc1	Autophagy mod active
O=C(CCCN1C(=O)c2ccccc2C1=O)NC1=NCCS1	Autophagy mod active
COc1ccc(C2Nc3ccccc3C(=O)N2NS(=O)(=O)c2ccccc2)cc1 (stereo unspecified)	none (no result: Mdm2 ligase inh)
c1ccc2c(c1)ncn2-c1ccc(-c2ccnc3ncnn23)cc1	Autophagy mod active
COc1ccc2c(Cl)c(C(=O)N/N=C3\CCCC(=O)C3)sc2c1	none
Cc1oc(-c2ccc3ccccc3c2)nc1CN(C)C(C)c1ccncn1 (stereo unspecified)	none
COc1ccccc1NC(=O)C(C)NS(=O)(=O)c1ccc(Cl)cc1 (stereo unspecified)	none
CSc1nnc(SCC#N)s1	none (no result: Autophagy mod)
O=S(=O)(c1cnc(Cl)c(Cl)c1)N1CCCc2ccccc21	none
